RAM network inh – inhibitors of the yeast RAM network | S. cerevisiae dse1pr::URA3 reporter, 5-FOA growth OD615, 2 d; analog-sensitive cbk1-as2 kinase mutant strain | inhibition, % at 50 µM | actives 1.8% (n = 190,000) | AID 868;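 active means inhibition above a set limit, 3 SD over mean compound inhibition, cut at about 8.4% in these data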;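 further: 0% = DMSO-only wells with no growth and 100% = 10 µM 1-NA-PP1 full growth; inhibition rescues growth on 5-FOA so higher OD means more RAM inhibition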
Yeast growth inh – reduces growth of yeast BB579 in restrictive medium; actives 0.51% (n = 140,000); AID 804; S. cerevisiae BB579 growth, OD615, 48 h; inhibition, % at 10 µM;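 active means inhibition above a set limit, 3 SD over the mean compound inhibition, cut at about 44% in these data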
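Test system: S. cerevisiae DeaD strain BB579 yeast; Medium: restrictive CSMM-D medium; Compound: one dose, 10 µM compound with 0.25% DMSO; Incubation: 4 h cell preincubation, 48 h compound exposure, 30 °C humidified; Signal: OD at 615 nm; Benchmarks: amphotericin B at 10 µg/mL as positive control.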
SDO1 yeast rescue – restores growth of sdo1-depleted yeast; S. cerevisiae sdo1-depleted JHY4D growth rescue, OD600 30 h; active compounds read high; pdr5 snq2 efflux-pump mutant strain; z-score at 10 µM; actives 0.21% (n = 140,000); AID 817;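 active means z-score above 3 at both the 24 hr and the 30 hr optical density reads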;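 further: z-score against mean and SD of all compound wells on the same plate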
Yeast lifespan up – yeast lifespan extension; S. cerevisiae growth with nicotinamide, OD615; deaD strain in restrictive glucose medium; inhibition of the nicotinamide effect, % at 10 µM; actives 0.68% (n = 130,000); AID 775;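 active means inhibition above a set limit, placed 3 SD over the median of all compounds, cut at about 26% in these data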;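 further: 0% = nicotinamide-treated wells and 100% = cells grown without nicotinamide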
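Assay system: engineered S. cerevisiae DeaD replicative-lifespan strain, galactose-grown log-phase cells; medium: restrictive CSMM-D dextrose medium; also added: nicotinamide, 1.5 mM, co-present with compound; schedule: 48 h compound exposure at 30 °C, humidified; detection: absorbance at 615 nm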
RAM efflux-def – RAM network inhibitors in efflux-deficient yeast. shares compounds with RAM network inh. S. cerevisiae efflux-deficient reporter strain, 5-FOA growth OD615, 2 days. max inhibition, %. 1,200 tested, under 10 active. AID 1305; call rule not given here;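 further: plate controls were vehicle for no effect and reference inhibitor for full effect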
The depositor's hits bear a star; . = no result shown. Only some compounds are listed: those with a hit (about 2.7% of all), similar ones and a draw of the others.

SMILES	RAM network inh	Yeast growth inh	SDO1 yeast rescue	Yeast lifespan up	RAM efflux-def
O=C(Nc1ncc(Cc2ccc(SC(F)F)cc2)s1)c1ccc(OC(F)F)cc1	6	-64	-0.12	7	.
CCOC(=O)c1[nH]cnc1N=Nc1c(O)ccc2ccccc12	15*	-45	-1.4	-1	6
O=C(CC(c1ccccc1)(c1ccccc1)c1ccccc1)N[C@@H](Cc1ccccc1)C(=O)O	13*	.	.	.	2
O=C(NCc1ccccc1)c1cccc(COc2ccc3c(c2)CCC3)c1	12*	-31	-0.56	2	7
CCOc1ccc(CN(CCC#N)C(=S)NC(=O)c2ccccc2)cc1	0	-28	0.4	5	.
Cc1cc(C(=O)Nc2cc(C)n(Cc3ccc(Cl)cc3)n2)no1	1	-39	-0.91	-4	.
CCCNc1sc(S(=O)(=O)CCC)nc1S(=O)(=O)c1ccc(C)cc1	8	.	.	.	.
CC(=O)N1CCc2cc(S(=O)(=O)CCC(=O)NCc3ccco3)ccc21	1	.	.	.	.
O=C(CSCc1ccccc1Br)N/N=C/c1ccccc1C(=O)O	3	.	.	.	.
O=C(COC(=O)c1cc(-c2ccc(Cl)s2)nc2ccccc12)NCc1ccco1	12*	-28	-1.4	1	4
CCCCN(C(=O)CSc1nnc(Nc2ccccc2)s1)c1c(N)n(CCC)c(=O)[nH]c1=O	1	.	.	.	.
Cc1cc(CC(C)C)n(-c2nc3ccccc3c(=O)n2OCC(=O)N(C)C)n1	0	-27	-0.32	-20	.
COc1ccc(CCNC(=O)CN(CCc2ccccc2)S(C)(=O)=O)cc1OC	0	.	.	.	.
Cc1ccc(Oc2ccc(NC(=O)CCC(=O)OCC(=O)c3cccs3)cc2)cc1C	13*	-46	0.86	-5	3
